IC50 and Ki data for 9 molecules are collected here from ChEMBL document CHEMBL1177669, “Synthesis and biological study of 3-(phenylsulfonyl)thieno[2,3-e][1,2,3]triazolo[1,5-a]pyrimidines as potent and selective serotonin 5-HT6 receptor antagonists” (Bioorg Med Chem, 2010).

In experiment [1] the target is T1, 5-hydroxytryptamine receptor 6 (Homo sapiens, UniProt P50406). As to the kind of experiment: Displacement of radioligand from human recombinant 5HT6 receptor in competitive radioligand binding assay.
T1 sequence (P50406 whole entry): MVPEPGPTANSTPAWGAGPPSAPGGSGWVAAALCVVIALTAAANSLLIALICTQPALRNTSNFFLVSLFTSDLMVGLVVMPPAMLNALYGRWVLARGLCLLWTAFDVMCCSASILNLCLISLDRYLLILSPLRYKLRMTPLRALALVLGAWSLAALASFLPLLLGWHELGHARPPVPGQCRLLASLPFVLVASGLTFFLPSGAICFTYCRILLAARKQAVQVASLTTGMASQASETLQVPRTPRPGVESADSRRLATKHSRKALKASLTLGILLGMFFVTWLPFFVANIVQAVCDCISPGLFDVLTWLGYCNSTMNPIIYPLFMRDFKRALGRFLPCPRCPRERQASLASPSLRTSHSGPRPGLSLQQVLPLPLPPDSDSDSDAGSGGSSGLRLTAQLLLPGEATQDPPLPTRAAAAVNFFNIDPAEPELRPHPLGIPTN
For experiment [2], the target named is T1, 5-hydroxytryptamine receptor 6. Put plainly: Binding affinity to human recombinant 5HT6 receptor expressed in HEK293 cells by radioligand displacement assay. It counts as cell-based. The procedure, abridged:
(§1)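 Competitive radioligand binding at the 5-HT6 receptor, run by MDS Pharma Services as part of a serotonin receptor panel. IC50 and Ki values derived.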
For orientation: Displacement assays read how much labelled ligand stays bound in the presence of the test substance.

The target is the same in experiment [3]. Put plainly: Antagonist activity at human recombinant 5HT6 receptor expressed in HEK293 cells assessed as inhibition of serotonin-induced cAMP production. It counts as functional, cell-based. A digest of the protocol:
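HEK293 cells stably expressing recombinant human 5-HT6R, stimulated with serotonin. cAMP from adenylyl cyclase measured by LANCE. Compounds screened at 5 and 10 μM. IC50 determined for compounds giving more than 50% inhibition of cAMP synthesis at 5 μM.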

The target is the same in experiment [4]. As to the kind of experiment: Binding affinity to 5HT6 receptor. The procedure, abridged: as §1

For the molecule `CN(C)c1nc2c(S(=O)(=O)c3ccccc3)nnn2c2ccsc12`, the IC50 in experiment [1] is over 300 nM; in experiment [2] it was over 30 nM.
On to `CN(C)CCN(C)c1nc2c(S(=O)(=O)c3ccccc3)nnn2c2ccsc12`, for which the IC50 in experiment [3] was 870 nM; in experiment [2], over 300 nM.
Turning to `CN(Cc1cccnc1)c1nc2c(S(=O)(=O)c3ccccc3)nnn2c2ccsc12`, the IC50 was 500 nM in experiment [3] and over 30 nM in experiment [2].
Consider `O=S(=O)(c1ccccc1)c1nnn2c1nc(NC1CCCCC1)c1sccc12`, for which the results for the IC50 in experiment [3] and in experiment [2] were 200 nM and 6.9 nM, respectively. Moreover, the Ki in experiment [2] is 3.2 nM.
As for `CCC(C)Nc1nc2c(S(=O)(=O)c3ccccc3)nnn2c2ccsc12` (stereo unspecified), in experiment [4], the IC50 was determined as 9.6 nM.
`CC(C)Nc1nc2c(S(=O)(=O)c3ccccc3)nnn2c2ccsc12`: the values for the IC50 in experiment [3] and in experiment [2] were 370 nM and 65 nM, respectively. Besides, the Ki in experiment [2] is 30.2 nM.
Taken in the same sequence, the figures for `O=S(=O)(c1cccc(Cl)c1)c1nnn2c1nc(NCc1cccnc1)c1sccc12` were 1250 nM, 31.7 nM and 14.7 nM.
Taken in the same sequence, the figures for `O=S(=O)(c1ccccc1)c1nnn2c1nc(NC1CCCC1)c1sccc12` were 140 nM, 11.9 nM and 5.5 nM.
For the molecule `O=S(=O)(c1ccccc1)c1nnn2c1nc(NCc1cccnc1)c1sccc12`, the IC50 was 260 nM in experiment [3] and over 30 nM in experiment [2].

Broadly, the IC50 is the concentration that inhibits the measured activity by half. In general, Ki refers to a dissociation constant, usually derived from enzyme kinetics or from competition with a known ligand.
